ChEMBL document CHEMBL1817559, “Synthesis and biological evaluation of HQCAs with aryl or benzyl substituents on N-1 position as potential HIV-1 integrase inhibitors” (Bioorg Med Chem, 2011)
pEC50: −log10 of the molar value.

Assays:
[1] = test system: Human immunodeficiency virus 1; experiment: Antiviral activity against wild type HIV1 LAI-3B infected in human C8166 cells assessed as inhibition of virus-induced cytopathic effect by MTT assay; type: functional, organism-based; settings: Human immunodeficiency virus 1, LAI-3B
Procedure, shortened: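 C8166 cells infected with wild-type HIV-1 LAI (strain IIIB); EC50 = concentration protecting cells from viral cytopathogenicity by 50%, read by MTT; means of at least two separate experiments.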

[2] = test system: Human immunodeficiency virus 1; experiment: Antiviral activity against HIV1 A17 harboring reverse transcriptase Y181C mutant infected in human C8166 cells assessed as inhibition of virus-induced cytopathic effect by MTT assay; type: functional, organism-based; settings: Human immunodeficiency virus 1, A17, C8166
Procedure, shortened: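 C8166 cells infected with mutant HIV-1 strain A17; protection from viral cytopathogenicity read by MTT. EC50 is the compound concentration that protects cells from viral cytopathic effect by 50%. Values are means of at least two separate experiments.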

[3] = Cytotoxicity against human C8166 cells by MTT assay; type: cell-based
Procedure, shortened: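 Normal uninfected C8166 cells; MTT viability readout; CC50 = concentration reducing viability by 50%; means of at least two separate experiments.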

[4] = Selectivity index, ratio of CC50 for human C8166 cells to EC50 for wild type HIV1 LAI-3B; type: toxicity, cell-based; settings: read-out: Ratio CC50/EC50
Procedure, shortened: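 Ratio CC50/EC50, where CC50 is from MTT viability of uninfected C8166 cells and EC50 is 50% protection of wild-type HIV-1 IIIB-infected C8166 cells from cytopathogenicity (MTT); inputs are means of at least two experiments.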

O=C(O)c1cn(Cc2ccccc2)c2ccc(Cc3cccc(Cl)c3F)c(O)c2c1=O
pEC50 [1]: 5.50 | pEC50 [2]: 4.75 | CC50 [3]: 20.3 µM | selectivity ratio [4]: 6.42

Cc1cccc(-n2cc(C(=O)O)c(=O)c3c(O)c(Cc4cccc(Cl)c4F)ccc32)c1
pEC50 [1]: 4.69 | pEC50 [2]: 4.36 | CC50 [3]: 71.5 µM | selectivity ratio [4]: 3.49

O=C(O)c1cn(Cc2ccccc2)c2ccc(Cc3ccccc3F)c(O)c2c1=O
pEC50 [1]: 4.68 | pEC50 [2]: 4.29 | CC50 [3]: 156 µM | selectivity ratio [4]: 7.49

O=C(O)c1cn(Cc2cccc(F)c2)c2ccc(Cc3cccc(Cl)c3F)c(O)c2c1=O
pEC50 [1]: 5.31 | pEC50 [2]: 4.72 | CC50 [3]: 69 µM | selectivity ratio [4]: 14

O=C(O)c1cn(Cc2ccc(F)c(F)c2)c2ccc(Cc3cccc(Cl)c3F)c(O)c2c1=O
pEC50 [1]: 5.24 | pEC50 [2]: 4.62 | CC50 [3]: 71.4 µM | selectivity ratio [4]: 12.4

O=C(O)c1cn(-c2ccc(Br)cc2)c2ccc(Cc3cccc(Cl)c3F)c(O)c2c1=O
pEC50 [1]: 5.15 | pEC50 [2]: 4.48 | CC50 [3]: 85 µM | selectivity ratio [4]: 11.9

O=C(O)c1cn(Cc2ccccc2F)c2ccc(Cc3cccc(Cl)c3F)c(O)c2c1=O
pEC50 [1]: 5.49 | pEC50 [2]: 4.62 | CC50 [3]: 44.9 µM | selectivity ratio [4]: 13.7

O=C(O)c1cn(Cc2ccccc2F)c2ccc(Cc3ccccc3F)c(O)c2c1=O
pEC50 [1]: 5.19 | pEC50 [2]: 4.57 | CC50 [3]: 67.1 µM | selectivity ratio [4]: 10.4

CC(C)[C@@H](CO)n1cc(C(=O)O)c(=O)c2c(O)c(Cc3cccc(Cl)c3F)ccc21
pEC50 [2]: 7.07

Cc1ccc(-n2cc(C(=O)O)c(=O)c3c(O)c(Cc4cccc(Cl)c4F)ccc32)cc1
pEC50 [1]: 5.45 | pEC50 [2]: 4.17 | CC50 [3]: 194 µM | selectivity ratio [4]: 54.2

COc1cc2c(cc1Cc1cccc(Cl)c1F)c(=O)c(C(=O)O)cn2[C@H](CO)C(C)C [ELVITEGRAVIR]
pEC50 [2]: 9.00

Cc1ccc(Cn2cc(C(=O)O)c(=O)c3c(O)c(Cc4cccc(Cl)c4F)ccc32)cc1
pEC50 [1]: 5.26 | pEC50 [2]: 4.53 | CC50 [3]: 256 µM | selectivity ratio [4]: 46

Cc1ccc(-n2cc(C(=O)O)c(=O)c3c(O)c(Cc4cccc(Cl)c4F)ccc32)cc1C
pEC50 [1]: 4.60 | pEC50 [2]: 4.48 | CC50 [3]: 316 µM | selectivity ratio [4]: 12.7

O=C(O)c1cn(Cc2ccc(F)cc2)c2ccc(Cc3cccc(Cl)c3F)c(O)c2c1=O
pEC50 [1]: 5.03 | pEC50 [2]: 4.65 | CC50 [3]: 65.8 µM | selectivity ratio [4]: 7.04

O=C(O)c1cn(-c2ccccc2)c2ccc(Cc3cccc(Cl)c3F)c(O)c2c1=O
pEC50 [1]: 3.51 | CC50 [3]: 388 µM | selectivity ratio [4]: 1.26
